Measured values published in ChEMBL document CHEMBL5696442, “Discovery of type II inhibitors of TGFβ-activated kinase 1 (TAK1) and mitogen-activated protein kinase kinase kinase kinase 2 (MAP4K2)” (J Med Chem, 2015).

Tests used:
[1] = AUC last in Swiss albino mouse at 10 mg/kg, po measured upto 24 hrs by LC/MS/MS analysis; assay type: ADME, organism-based; details: in vivo
[2] = molecular target: T1, Mitogen-activated protein kinase kinase kinase kinase 2 (Homo sapiens, UniProt Q12851); assay: Inhibition of MAP4K2 (unknown origin) Lys1 labeling site by KiNativ Profiling analysis
T1 sequence (Q12851 whole entry): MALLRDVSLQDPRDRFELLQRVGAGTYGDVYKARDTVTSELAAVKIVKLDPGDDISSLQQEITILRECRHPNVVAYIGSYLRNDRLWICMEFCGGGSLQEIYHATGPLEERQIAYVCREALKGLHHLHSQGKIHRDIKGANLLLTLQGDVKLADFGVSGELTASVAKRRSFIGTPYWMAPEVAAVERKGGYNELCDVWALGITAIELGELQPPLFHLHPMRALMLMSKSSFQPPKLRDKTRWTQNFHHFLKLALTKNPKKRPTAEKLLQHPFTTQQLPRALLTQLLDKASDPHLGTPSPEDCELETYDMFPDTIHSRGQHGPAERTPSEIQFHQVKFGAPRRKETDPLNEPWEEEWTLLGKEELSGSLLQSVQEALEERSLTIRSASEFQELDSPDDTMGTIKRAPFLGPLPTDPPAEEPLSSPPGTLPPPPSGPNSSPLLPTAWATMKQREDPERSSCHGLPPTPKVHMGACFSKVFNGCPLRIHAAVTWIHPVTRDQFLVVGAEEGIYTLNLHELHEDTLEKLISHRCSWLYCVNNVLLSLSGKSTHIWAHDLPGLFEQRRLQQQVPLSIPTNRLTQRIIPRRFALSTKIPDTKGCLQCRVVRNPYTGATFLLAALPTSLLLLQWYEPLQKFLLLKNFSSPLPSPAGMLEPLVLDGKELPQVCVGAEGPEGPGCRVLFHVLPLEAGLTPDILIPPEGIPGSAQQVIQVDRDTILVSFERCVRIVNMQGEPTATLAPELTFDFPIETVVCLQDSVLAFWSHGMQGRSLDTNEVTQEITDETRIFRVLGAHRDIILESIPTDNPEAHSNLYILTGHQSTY

[3] = AUC last in Swiss albino mouse at 1 mg/kg, iv measured upto 24 hrs by LC/MS/MS analysis; assay type: ADME, organism-based; details: in vivo
Summary of the method: (§1)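 Male Swiss albino mice. […] Blood was taken into K2EDTA from three mice per time point, from 0 to 24 h. Plasma was precipitated with acetonitrile and analysed by LC/MS/MS (LLOQ 1.138 ng/mL).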

[4] = Tmax in Swiss albino mouse at 10 mg/kg, po measured upto 24 hrs by LC/MS/MS analysis; assay type: ADME, organism-based; details: in vivo
Summary of the method: (§2)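 Blood was taken at 0, 0.25, 0.5, 1, 2, 4, 6, 8, 12 and 24 h from three mice per time point, into K2EDTA. Plasma was acetonitrile-precipitated and analyzed by LC/MS/MS (LLOQ 1.138 ng/mL).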

[5] = molecular target: T2, Mitogen-activated protein kinase kinase kinase kinase 2 (Homo sapiens) (UniProt Q12851); assay: Inhibition of MAP4K2 Lys1 labeling site in human A-375 cells at 0.5 uM by KiNativ Profiling analysis relative to control; assay type: cell-based
T2 sequence (whole entry): T1 sequence (Q12851 whole entry)

[6] = molecular target: T3, Mitogen-activated protein kinase kinase kinase 7 (Homo sapiens, UniProt O43318); assay: Inhibition of TAK1 (unknown origin) Lys2 labeling site by KiNativ Profiling analysis
T3 sequence (O43318 whole entry): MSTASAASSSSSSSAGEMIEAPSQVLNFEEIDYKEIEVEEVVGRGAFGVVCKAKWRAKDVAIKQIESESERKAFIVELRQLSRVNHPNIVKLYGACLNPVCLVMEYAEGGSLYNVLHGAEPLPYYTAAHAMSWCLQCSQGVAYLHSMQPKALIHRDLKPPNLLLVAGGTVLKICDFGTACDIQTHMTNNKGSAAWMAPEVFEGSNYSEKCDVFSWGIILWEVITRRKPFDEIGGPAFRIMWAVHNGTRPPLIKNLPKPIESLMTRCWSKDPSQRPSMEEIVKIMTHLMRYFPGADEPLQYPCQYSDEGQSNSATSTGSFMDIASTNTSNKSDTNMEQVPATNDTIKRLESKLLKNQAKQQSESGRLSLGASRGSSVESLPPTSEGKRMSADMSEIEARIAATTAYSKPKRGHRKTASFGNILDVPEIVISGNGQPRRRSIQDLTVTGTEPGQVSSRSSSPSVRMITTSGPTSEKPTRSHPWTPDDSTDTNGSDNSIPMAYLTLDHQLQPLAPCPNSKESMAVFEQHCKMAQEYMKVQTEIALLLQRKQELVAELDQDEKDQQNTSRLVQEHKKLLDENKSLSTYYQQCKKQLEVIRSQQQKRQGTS

[7] = Volume of distribution at steady state in Swiss albino mouse at 1 mg/kg, iv measured upto 24 hrs by LC/MS/MS analysis; assay type: ADME, organism-based; details: in vivo
Summary of the method: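 Blood was sampled at 0, 0.083, 0.25, 0.5, 1, 2, 4, 8, 12 and 24 h (three mice per point, K2EDTA). Plasma was precipitated with acetonitrile and quantified by LC/MS/MS (LLOQ 1.138 ng/mL).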

[8] = molecular target: T4, Tyrosine-protein kinase ABL1 (Homo sapiens, UniProt P00519); assay: Inhibition of ABL ACT labeling site in human Huh-7 cell lysate at 1 uM by KiNativ Profiling analysis relative to control; assay type: subcellular
[9] = molecular target: T5, Mitogen-activated protein kinase kinase kinase 7 (Homo sapiens) (UniProt O43318); assay: Inhibition of TAK1 Lys2 labeling site in human A-375 cells at 0.5 uM by KiNativ Profiling analysis relative to control; assay type: cell-based
T5 sequence (whole entry): T3 sequence (O43318 whole entry)

[10] = molecular target: T6, Mitogen-activated protein kinase 14 (Homo sapiens, UniProt Q16539); assay: Inhibition of p38 alpha (unknown origin) by KiNativ Profiling analysis
[11] = molecular target: T7, Mitogen-activated protein kinase kinase kinase 20 (Homo sapiens, UniProt Q9NYL2); assay: Inhibition of ZAK Lys1 labeling site in human Huh-7 cell lysate at 1 uM by KiNativ Profiling analysis relative to control; assay type: subcellular
Target sequence in this assay (Q9NYL2 2-800 limits assumed): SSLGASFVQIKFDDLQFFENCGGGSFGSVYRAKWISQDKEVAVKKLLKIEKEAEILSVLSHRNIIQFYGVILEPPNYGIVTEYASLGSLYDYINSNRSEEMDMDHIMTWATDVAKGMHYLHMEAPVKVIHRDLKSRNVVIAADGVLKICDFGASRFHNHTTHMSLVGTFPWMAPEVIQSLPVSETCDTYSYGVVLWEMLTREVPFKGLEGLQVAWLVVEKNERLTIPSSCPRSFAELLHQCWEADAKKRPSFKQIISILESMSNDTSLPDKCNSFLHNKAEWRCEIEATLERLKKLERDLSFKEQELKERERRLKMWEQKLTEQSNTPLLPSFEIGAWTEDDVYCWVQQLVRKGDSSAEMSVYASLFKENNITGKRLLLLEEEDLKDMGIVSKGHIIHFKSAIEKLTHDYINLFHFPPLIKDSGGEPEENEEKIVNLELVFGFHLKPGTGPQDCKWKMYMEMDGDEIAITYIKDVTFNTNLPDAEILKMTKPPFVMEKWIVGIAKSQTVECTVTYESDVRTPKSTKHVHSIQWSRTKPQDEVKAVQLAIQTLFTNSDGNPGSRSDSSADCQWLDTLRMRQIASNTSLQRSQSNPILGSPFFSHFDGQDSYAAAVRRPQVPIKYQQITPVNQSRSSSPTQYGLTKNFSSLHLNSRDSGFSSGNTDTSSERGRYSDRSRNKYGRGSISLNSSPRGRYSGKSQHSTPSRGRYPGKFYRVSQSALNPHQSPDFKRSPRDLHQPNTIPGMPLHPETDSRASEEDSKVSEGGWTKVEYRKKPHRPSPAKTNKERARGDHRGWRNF

[12] = molecular target: T6, Mitogen-activated protein kinase 14; assay: Inhibition of p38 alpha in human Huh-7 cell lysate at 1 uM by KiNativ Profiling analysis relative to control; assay type: subcellular
[13] = Cmax in Swiss albino mouse at 1 mg/kg, iv measured upto 24 hrs by LC/MS/MS analysis; assay type: ADME, organism-based; details: in vivo; summary of the method: as §1
BaF3 [14] = assay: Antiproliferative activity against parental mouse BaF3 cells assessed reduction in cell viability measured after 48 hrs by Celltiter-glo assay; assay type: functional, cell-based; details: BaF3, 48 h
[15] = Oral bioavailability in Swiss albino mouse at 10 mg/kg measured upto 24 hrs by LC/MS/MS analysis; assay type: ADME, organism-based; details: in vivo; summary of the method: as §2
[16] = molecular target: T7, Mitogen-activated protein kinase kinase kinase 20; assay: Inhibition of ZAK (unknown origin) Lys1 labeling site by KiNativ Profiling analysis
[17] = Cmax in Swiss albino mouse at 10 mg/kg, po measured upto 24 hrs by LC/MS/MS analysis; assay type: ADME, organism-based; details: in vivo
BaF3 [18] = assay: Antiproliferative activity against parental mouse BaF3 cells harbouring Bcr/Abl assessed reduction in cell viability measured after 48 hrs by Celltiter-glo assay; assay type: functional, cell-based; details: BaF3, 48 h
Summary of the method: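 Cells were grown with serial dilutions of compound for 48 h, and viability was read by CellTiter-Glo. IC50 was derived from the dose–response curve. Parental Ba/F3 cells were grown in the presence of interleukin 3. The BCR-ABL line is BCR-ABL-dependent Ba/F3.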

[19] = Half life in Swiss albino mouse at 1 mg/kg, iv measured upto 24 hrs by LC/MS/MS analysis; assay type: ADME, organism-based; details: in vivo; summary of the method: as §1
Ephrin type-A receptor 2 [20] = molecular target: T8, Ephrin type-A receptor 2 (Homo sapiens, UniProt P29317); assay: Inhibition of EphA2 (unknown origin) ACT labeling site by KiNativ Profiling analysis
[21] = molecular target: T9, Tyrosine-protein kinase CSK (Homo sapiens, UniProt P41240); assay: Inhibition of CSK ACT labeling site in human Huh-7 cell lysate at 1 uM by KiNativ Profiling analysis relative to control; assay type: subcellular
Ephrin type-A receptor 2 [22] = molecular target: T8, Ephrin type-A receptor 2; assay: Inhibition of EphA2 ACT labeling site in human Huh-7 cell lysate at 1 uM by KiNativ Profiling analysis relative to control; assay type: subcellular
[23] = molecular target: T4, Tyrosine-protein kinase ABL1; assay: Inhibition of ABL Lys1 labeling site in human Huh-7 cell lysate at 1 uM by KiNativ Profiling analysis relative to control; assay type: subcellular
[24] = molecular target: T9, Tyrosine-protein kinase CSK; assay: Inhibition of CSK (unknown origin) ACT labeling site by KiNativ Profiling analysis
[25] = molecular target: T10, Tyrosine-protein kinase Fes/Fps (Homo sapiens, UniProt P07332); assay: Inhibition of FES (unknown origin) by KiNativ Profiling analysis
[26] = molecular target: T11, Tyrosine-protein kinase Fer (Homo sapiens, UniProt P16591); assay: Inhibition of FER (unknown origin) ACT labeling site by KiNativ Profiling analysis
Target sequence in this assay (P16591 whole entry): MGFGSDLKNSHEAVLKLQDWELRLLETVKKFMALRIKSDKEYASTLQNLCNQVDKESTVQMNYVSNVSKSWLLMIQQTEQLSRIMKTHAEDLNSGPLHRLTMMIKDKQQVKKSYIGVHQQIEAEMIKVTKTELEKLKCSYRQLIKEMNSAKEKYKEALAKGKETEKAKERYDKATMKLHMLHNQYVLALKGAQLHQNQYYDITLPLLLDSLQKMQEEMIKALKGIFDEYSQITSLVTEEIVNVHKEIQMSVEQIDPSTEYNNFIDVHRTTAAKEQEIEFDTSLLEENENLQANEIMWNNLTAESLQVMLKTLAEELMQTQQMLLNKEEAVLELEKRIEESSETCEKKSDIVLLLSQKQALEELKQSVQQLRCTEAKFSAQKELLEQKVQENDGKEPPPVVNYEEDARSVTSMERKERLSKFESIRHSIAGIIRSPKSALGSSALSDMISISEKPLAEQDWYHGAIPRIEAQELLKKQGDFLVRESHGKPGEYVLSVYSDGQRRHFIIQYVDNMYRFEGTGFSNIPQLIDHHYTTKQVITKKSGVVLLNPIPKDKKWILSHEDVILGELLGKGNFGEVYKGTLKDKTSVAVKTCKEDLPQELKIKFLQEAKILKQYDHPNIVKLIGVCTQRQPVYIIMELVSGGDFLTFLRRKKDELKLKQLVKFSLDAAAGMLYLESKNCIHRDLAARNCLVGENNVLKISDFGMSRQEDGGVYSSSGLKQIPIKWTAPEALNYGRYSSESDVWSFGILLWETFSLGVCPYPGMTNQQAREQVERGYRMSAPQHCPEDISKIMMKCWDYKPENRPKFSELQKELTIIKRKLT

[27] = molecular target: T10, Tyrosine-protein kinase Fes/Fps; assay: Inhibition of FES Lys1 labeling site in human Huh-7 cell lysate at 1 uM by KiNativ Profiling analysis relative to control; assay type: subcellular
[28] = molecular target: T11, Tyrosine-protein kinase Fer; assay: Inhibition of FER Lys1 labeling site in human Huh-7 cell lysate at 1 uM by KiNativ Profiling analysis relative to control; assay type: subcellular
Target sequence in this assay (P16591 whole entry, looked up): as the sequence (P16591 whole entry) above

T4 sequence (P00519 whole entry): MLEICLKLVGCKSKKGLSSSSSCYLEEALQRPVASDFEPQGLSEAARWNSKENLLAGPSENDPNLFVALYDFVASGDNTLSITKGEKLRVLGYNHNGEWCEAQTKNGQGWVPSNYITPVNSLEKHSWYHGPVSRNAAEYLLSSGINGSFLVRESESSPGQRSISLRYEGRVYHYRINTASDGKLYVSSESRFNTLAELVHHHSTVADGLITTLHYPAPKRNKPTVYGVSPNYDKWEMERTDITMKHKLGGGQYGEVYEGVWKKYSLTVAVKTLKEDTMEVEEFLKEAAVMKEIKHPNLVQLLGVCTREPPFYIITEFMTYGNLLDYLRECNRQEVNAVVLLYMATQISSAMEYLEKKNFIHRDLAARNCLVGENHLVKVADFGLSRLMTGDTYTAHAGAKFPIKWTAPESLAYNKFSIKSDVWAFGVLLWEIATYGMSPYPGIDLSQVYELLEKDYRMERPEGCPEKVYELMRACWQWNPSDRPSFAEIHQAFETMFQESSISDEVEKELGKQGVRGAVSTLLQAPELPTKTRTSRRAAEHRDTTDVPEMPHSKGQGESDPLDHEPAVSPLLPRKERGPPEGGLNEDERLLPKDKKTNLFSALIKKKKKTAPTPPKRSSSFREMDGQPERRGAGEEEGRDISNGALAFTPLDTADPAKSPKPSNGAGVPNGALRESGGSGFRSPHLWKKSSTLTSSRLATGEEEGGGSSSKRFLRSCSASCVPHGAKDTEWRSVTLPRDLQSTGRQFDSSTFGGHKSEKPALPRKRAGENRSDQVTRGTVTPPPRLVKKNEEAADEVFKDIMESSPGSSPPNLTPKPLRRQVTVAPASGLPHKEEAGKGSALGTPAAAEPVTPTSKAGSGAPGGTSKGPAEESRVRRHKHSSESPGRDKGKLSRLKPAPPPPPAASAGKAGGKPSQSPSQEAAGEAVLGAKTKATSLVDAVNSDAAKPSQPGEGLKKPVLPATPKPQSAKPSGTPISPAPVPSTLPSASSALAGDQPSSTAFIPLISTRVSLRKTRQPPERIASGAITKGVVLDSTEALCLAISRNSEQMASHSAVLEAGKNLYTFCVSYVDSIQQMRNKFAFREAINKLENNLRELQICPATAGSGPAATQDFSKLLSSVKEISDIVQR
T10 sequence (P07332 whole entry): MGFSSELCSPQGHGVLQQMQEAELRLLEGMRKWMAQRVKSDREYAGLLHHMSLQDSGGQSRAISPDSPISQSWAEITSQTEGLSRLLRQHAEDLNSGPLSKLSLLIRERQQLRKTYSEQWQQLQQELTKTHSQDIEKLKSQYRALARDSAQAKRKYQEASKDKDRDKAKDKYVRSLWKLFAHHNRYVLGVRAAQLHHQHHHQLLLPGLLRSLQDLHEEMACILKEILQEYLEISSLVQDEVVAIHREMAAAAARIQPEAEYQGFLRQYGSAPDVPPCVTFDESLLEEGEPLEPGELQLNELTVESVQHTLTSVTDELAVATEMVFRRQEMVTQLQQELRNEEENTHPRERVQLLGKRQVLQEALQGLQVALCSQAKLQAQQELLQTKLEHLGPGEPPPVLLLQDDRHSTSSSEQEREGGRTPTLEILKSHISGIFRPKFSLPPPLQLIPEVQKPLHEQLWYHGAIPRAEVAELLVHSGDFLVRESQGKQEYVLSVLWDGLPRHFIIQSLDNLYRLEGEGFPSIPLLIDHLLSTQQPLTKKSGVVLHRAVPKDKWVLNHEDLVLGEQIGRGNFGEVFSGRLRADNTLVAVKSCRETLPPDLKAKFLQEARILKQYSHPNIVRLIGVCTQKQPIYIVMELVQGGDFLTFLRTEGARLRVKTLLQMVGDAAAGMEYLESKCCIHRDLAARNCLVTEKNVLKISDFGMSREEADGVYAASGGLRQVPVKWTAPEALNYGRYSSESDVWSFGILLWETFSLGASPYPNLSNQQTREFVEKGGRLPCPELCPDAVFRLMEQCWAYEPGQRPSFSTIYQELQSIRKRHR
T6 sequence (Q16539 whole entry): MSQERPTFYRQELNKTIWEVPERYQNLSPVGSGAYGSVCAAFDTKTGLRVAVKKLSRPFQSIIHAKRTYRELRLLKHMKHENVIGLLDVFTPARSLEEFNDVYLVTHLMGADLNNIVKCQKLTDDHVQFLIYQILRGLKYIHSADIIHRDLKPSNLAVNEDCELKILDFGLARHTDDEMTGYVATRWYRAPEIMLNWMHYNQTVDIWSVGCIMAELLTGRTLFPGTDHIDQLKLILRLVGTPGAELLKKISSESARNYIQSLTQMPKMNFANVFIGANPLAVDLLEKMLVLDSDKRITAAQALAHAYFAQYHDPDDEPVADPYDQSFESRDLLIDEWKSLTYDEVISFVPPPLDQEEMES
T8 sequence (P29317 whole entry): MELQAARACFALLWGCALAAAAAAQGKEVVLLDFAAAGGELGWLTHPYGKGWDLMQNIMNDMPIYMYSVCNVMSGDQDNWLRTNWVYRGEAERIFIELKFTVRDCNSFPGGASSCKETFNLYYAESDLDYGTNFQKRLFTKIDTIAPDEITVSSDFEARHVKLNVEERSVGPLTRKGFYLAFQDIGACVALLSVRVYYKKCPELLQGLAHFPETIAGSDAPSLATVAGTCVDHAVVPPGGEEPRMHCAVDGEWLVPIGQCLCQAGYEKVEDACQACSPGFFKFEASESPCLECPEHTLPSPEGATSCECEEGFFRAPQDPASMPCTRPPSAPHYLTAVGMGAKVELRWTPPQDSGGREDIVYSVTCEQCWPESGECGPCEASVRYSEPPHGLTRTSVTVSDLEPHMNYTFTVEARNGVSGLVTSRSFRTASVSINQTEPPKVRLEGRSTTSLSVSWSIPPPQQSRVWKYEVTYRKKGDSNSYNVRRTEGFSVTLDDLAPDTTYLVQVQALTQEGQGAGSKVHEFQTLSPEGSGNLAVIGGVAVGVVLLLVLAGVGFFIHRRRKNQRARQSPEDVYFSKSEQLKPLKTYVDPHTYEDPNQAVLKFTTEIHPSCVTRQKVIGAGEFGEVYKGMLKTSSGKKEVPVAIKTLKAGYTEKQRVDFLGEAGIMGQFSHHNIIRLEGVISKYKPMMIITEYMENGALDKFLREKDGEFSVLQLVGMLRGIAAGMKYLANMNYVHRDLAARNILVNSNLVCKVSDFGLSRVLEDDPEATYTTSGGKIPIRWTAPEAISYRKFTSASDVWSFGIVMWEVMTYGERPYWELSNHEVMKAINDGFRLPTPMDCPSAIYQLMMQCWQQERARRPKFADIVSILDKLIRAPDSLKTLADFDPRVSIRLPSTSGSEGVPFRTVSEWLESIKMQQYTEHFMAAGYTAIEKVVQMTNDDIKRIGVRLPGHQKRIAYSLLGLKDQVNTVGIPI

| SMILES | AUClast [1] [ng·h/mL] | IC50 [2] [nM] | AUClast [3] [ng·h/mL] | Tmax [4] [h] | inhibition [5] [%] | IC50 [6] [nM] | Vdss [7] [L/kg] | inhibition [8] [%] | inhibition [9] [%] | IC50 [10] [nM] | inhibition [12] [%] | Cmax [13] [ng/mL] | IC50 (BaF3 [14]) [nM] | F [15] [%] | Cmax [17] [ng/mL] | IC50 (BaF3 [18]) [nM] | t1/2 [19] [h] | inhibition [23] [%] | IC50 [25] [nM] | IC50 [26] [nM] | further results |
| --- | --- | --- | --- | --- | --- | --- | --- | --- | --- | --- | --- | --- | --- | --- | --- | --- | --- | --- | --- | --- | --- |
| CCN1CCN(Cc2ccc(NC(=O)c3ccc(C)c(Oc4ncnc5[nH]ncc45)c3)cc2C(F)(F)F)CC1 | 186.2 | 43.8 | 167.9 | 0.5 | 89.9 | 75.5 | 6.1 | 93 | 86.5 | 29.8 | 96.6 | 280.3 | 7910 | 11.1 | 61.3 | 55 | 0.87 | – | – | – | inhibition [11]: 95.2%; IC50 [16]: 127 nM |
| CCN1CCN(Cc2ccc(NC(=O)c3ccc(C)c(Oc4ncnc5[nH]ccc45)c3)cc2C(F)(F)F)CC1 | 516.2 | 19.8 | 236.6 | 2 | > 86 | 44.9 | 9.5 | 74.2 | 77.7 | 130 | 85.2 | 230.9 | 8160 | 21.8 | 134 | 55 | 2.33 | – | – | – | – |
| CCN1CCN(Cc2ccc(NC(=O)c3ccc(C)c(CCc4cnc5[nH]ccc5c4OC)c3)cc2C(F)(F)F)CC1 | – | 20.6 | – | – | 84.3 | 217 | – | 92.8 | 74.3 | 70.1 | 91.8 | – | 4810 | – | – | 10 | – | 77.2 | – | – | IC50 (Ephrin type-A receptor 2 [20]): 77.1 nM; inhibition [21]: 89.9%; inhibition [11]: > 96%; inhibition (Ephrin type-A receptor 2 [22]): 80.9%; IC50 [16]: 72.5 nM; IC50 [24]: 12.5 nM |
| CCN1CCN(Cc2ccc(NC(=O)c3ccc(C)c(Oc4cc(NC)ncn4)c3)cc2C(F)(F)F)CC1 | – | – | – | – | 91.3 | – | – | 74.1 | 78.5 | 250 | 98.6 | – | > 10000 | – | – | 46 | – | 58.4 | 252 | 577 | inhibition [27]: 78.5%; inhibition [28]: 75.8% |
| CCN1CCN(Cc2ccc(NC(=O)c3ccc(C)c(Oc4ncnc5cc(OC)c(OC)cc45)c3)cc2C(F)(F)F)CC1 | – | 30.5 | – | – | 93.2 | 129 | – | 80.6 | 83.7 | – | – | – | > 10000 | – | – | 92 | – | 78.8 | 50.8 | 36.1 | inhibition [27]: 94.7%; inhibition [28]: 92.9% |
| CCN1CCN(Cc2ccc(NC(=O)c3ccc(C)c(Oc4ncnc5[nH]c(C)cc45)c3)cc2C(F)(F)F)CC1 | 2136 | 18.2 | 554 | 4 | > 94 | 41.1 | 5.42 | 59.6 | 57.7 | 149 | 82.8 | 317 | > 10000 | 38.6 | 233 | 20 | 2.94 | – | 69.7 | 74.8 | inhibition [27]: 82.7% |
